Measured values collected from several papers.
Protocols differ between the studies behind these lines.
Target: Dual specificity protein kinase CLK2 (CLK2, Homo sapiens, UniProt P49760)

COc1ccc2c(O[C@@H]3C[C@H]4C(=O)N[C@]5(C(=O)O)CC5/C=C\CCCCC[C@H](NC(=O)OC5CCCC5)C(=O)N4C3)cc(-c3csc(NC(=O)C(C)C)n3)nc2c1C (stereo partly drawn)  remaining binding (cell-free assay, competition with immobilised ligand; 1 µM): 100%
O=C(Nc1cnn(-c2csc(C(=O)NC3COC3)c2)c1)Nc1c(F)cccc1Cl  remaining activity (enzyme activity, inhibitor; 5 µM): 109%
Cn1cnc(Br)c1C1=CN(c2ncnc3[nH]cnc23)CCS1  inhibition (enzyme activity, inhibitor, radiometric; 2 µM): 97.2%
Cc1ccc(NC(=O)c2ccc(CN3CCN(C)CC3)cc2)cc1Nc1nc(-c2cccnc2)cs1  remaining signal (cell-free assay; 0.5 µM): 86%
Cn1c2c(c3ccc(Cl)c(Cl)c31)C(C#N)C1(CCCCC1)NC2=O (racemic)  ΔTm (thermal stability, DSF; 10 µM): 2.1 °C
COc1cc(Nc2cnc(C#N)c(O[C@H](C)CN(C)C)n2)ncc1-c1cnn(C)c1  remaining activity (enzyme activity, inhibitor, radiometric; 1 µM): 95%
CC1(C)NC(=O)c2[nH]c3c(Cl)c(Cl)ccc3c2C1C#N (stereo not drawn)  ΔTm (thermal stability, DSF; 10 µM): 2.7 °C
FC(F)(F)Oc1cccc(-c2cnc3ccc(-c4ccncc4)nn23)c1  activity vs control (enzyme activity, inhibitor, radiometric; 1 µM): 0.675%
CN(C)C1CCN(CC#Cc2nn(C3CCCC3)c3nc(NCc4ccccc4)ncc23)C1 (stereo not drawn)  inhibition (enzyme activity, inhibitor, FRET; 0.1 µM): 8%
O=C1Nc2ccc(Cl)cc2C1=Cc1cc(Cl)c(O)c(Cl)c1  remaining signal (cell-free assay; 0.5 µM): 95.5%
COc1cccc2c(NCc3ccccc3)nc(-n3c(N)nc4ccccc43)nc12  inhibition (target engagement in cells, inhibitor, chemoproteomics; 20 mM): -12.9%
CN1CCC2(CC1)NC(=O)c1c(c3ccc(Cl)c(Cl)c3n1C)C2C#N (racemic)  ΔTm (thermal stability, DSF; 10 µM): 1.9 °C
O=S(=O)(NC1CCC(c2cc(F)ccc2F)(S(=O)(=O)c2ccc(Cl)cc2)CC1)C(F)(F)F (stereo not drawn)  remaining binding (cell-free assay, competition with immobilised ligand; 1 µM): 100%
Cn1c2c(c3ccc(Cl)c(Cl)c31)C(C#N)C1(CCCC1)NC2=O (stereo not drawn)  ΔTm (thermal stability, DSF; 10 µM): 1.7 °C
Cc1cc(NC(=O)c2cccc3cc(-c4cccc5[nH]nc(N)c45)ccc23)ccc1F  activity vs control (enzyme activity, inhibitor; 0.1 µM): 95%
CCCOc1ccc([C@H]2[C@H](C(=O)O)[C@@H](c3ccc4c(c3)OCO4)CN2CC(=O)Nc2c(CC)cccc2CC)cc1  remaining binding (cell-free assay, competition with immobilised ligand; 1 µM): 91%
CCN(CC)c1ccc(C2=NNC(=O)CC2C)cc1[N+](=O)[O-] (stereo not drawn)  remaining activity (enzyme activity, inhibitor; 10 µM): 96%
CCCS(=O)(=O)Nc1ccc(F)c(C(=O)c2c[nH]c3ncc(-c4ccc(Cl)cc4)cc23)c1F  inhibition (enzyme activity, inhibitor; 1 µM): < 10%
C#Cc1cccc(Nc2ncnc3cc(OCCOC)c(OCCOC)cc23)c1  remaining signal (cell-free assay; 0.5 µM): 93.4%
CCCCNc1ncc2c(-c3ccc(F)cc3)nn(C[C@H]3CC[C@H](N)CC3)c2n1  inhibition (target engagement in cells, inhibitor, chemoproteomics; 20 mM): 46.4%
COc1cc2ncnc(Nc3ccc(Oc4ccccc4)cc3C)c2cc1OC  inhibition (enzyme activity, inhibitor; 1 µM): 0%
CC/C(=N\NC(=O)NCc1cccc(O)c1)c1ccc(O)c(C)c1O  inhibition (enzyme activity, inhibitor; 0.1 µM): 1.6%
CN([C@@H]1CCc2c(CC(=O)O)c3cc(S(C)(=O)=O)ccc3n2C1)S(=O)(=O)c1ccc(F)cc1  remaining binding (cell-free assay, competition with immobilised ligand; 1 µM): 100%
CC(C1CC1)n1cnc2c(NCc3cccc(C(F)(F)F)c3)nc(NCCN(C)C)nc21 (stereo not drawn)  inhibition (enzyme activity, inhibitor; 5 µM): > 50%
COc1cc(/C=C/C(=O)CC(=O)/C=C/c2ccc(O)c(OC)c2)ccc1O  activity vs control (enzyme activity, inhibitor; 1 µM): 48%
COc1cc2ncnc(Nc3ccc(F)c(Cl)c3)c2cc1OCCCN1CCOCC1  remaining signal (cell-free assay; 0.5 µM): 94.8%
COc1cccc(CNC(=O)c2nc3scc(COCc4ccc(C(=O)O)cc4)c3c(=O)[nH]2)c1  remaining binding (cell-free assay, competition with immobilised ligand; 1 µM): 92.4%
Cn1c2c(c3ccc(Cl)c(Cl)c31)C(C#N)C1(CCN(C(=O)OC(C)(C)C)CC1)NC2=O (racemic)  ΔTm (thermal stability, DSF; 10 µM): -0.3 °C
CC(C)CC(=O)N1CCc2nc(-c3ccc(Br)cc3)nc(N(C)Cc3ccccc3)c2C1  remaining binding (cell-free assay, competition with immobilised ligand; 0.1 µM): 100%
CC(C)(C)c1nc2c(s1)c1nc(N)ncc1c1ccc(NS(=O)(=O)c3c(F)cccc3F)c(F)c12  remaining activity (enzyme activity, inhibitor, radiometric; 1 µM): 90%
COc1cc(Cl)c(C(=O)N[C@@H](CN[C@H]2CC[C@@H](N)CC2)Cc2ccc(C#N)cc2)cc1-c1ccc(CN[C@H](C)c2ccc(C)cc2)o1  remaining activity (enzyme activity, inhibitor; 1 µM): 92%
COc1cc(-c2cn(C3CCc4c(F)cccc4N(CC(F)(F)F)C3=O)nn2)ccc1-n1cnc(C)c1 (stereo not drawn)  remaining binding (cell-free assay, competition with immobilised ligand; 1 µM): 100%
Cn1c(=O)n(-c2ccc(C(C)(C)C#N)cc2)c2c3cc(-c4cnc5ccccc5c4)ccc3ncc21  remaining activity (enzyme activity, inhibitor; 10 µM): 53%
O=C(NCc1ncc(C(F)(F)F)cc1Cl)c1ccc2c(c1)C1(CCS(=O)(=O)CC1)[C@@H](C1CC1)N2S(=O)(=O)c1ccc(F)cc1  remaining binding (cell-free assay, competition with immobilised ligand; 1 µM): 82%
CS(=O)(=O)Nc1cccc(-c2csc(NC(=O)CSc3nc4nccnc4c(=O)n3CCc3ccccc3)n2)c1  inhibition (enzyme activity, inhibitor; 10 µM): 11%
CC(C)(O)[C@H]1CC[C@H](Nc2ccc3ncc(-c4cccc(C(F)(F)F)c4)n3n2)CC1  remaining activity (enzyme activity, inhibitor; 1 µM): 15.8%
